Compound activity: PubChem, several laboratories
rCAG binder: molecules binding r(CAG) RNA repeats. r(CAG) RNA repeat, TO-PRO-1 dye displacement fluorescence. inhibition, % at 3 µM. 370,000 tested, 1.3% active. AID 651821;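 active means inhibition above the plate cutoff, the mean of all test compounds on that plate plus 3 SD, cut at about 35% in these data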;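 further: 0% = DMSO alone and 100% = 100 µM mitoxantrone as full dye displacement; higher means more dye released from RNA so lower well fluorescence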
NadD block: inhibitors of Staphylococcus aureus NadD; purified NadD enzyme, colorimetric absorbance read-out; AID 602399; 360,000 tested, 0.78% active; inhibition, % at 20 µM; in the data active means inhibition above about 26%
Scp-1 inhibitor: blocks human Scp-1 phosphatase activity; Recombinant Scp1, phosphopeptide, malachite green phosphate absorbance; Q9GZU7; AID 493091; inhibition, % at 20 µM; 340,000 tested, 0.88% active;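 active means inhibition above about 50% at 20 µM, limit read from the data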;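 further: plate controls were DMSO wells with enzyme for no effect and wells lacking enzyme for full effect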
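System: truncated SCP-1 phosphatase (76-261aa); medium: Tris acetate buffer pH 5.5 with MgCl2 and Tween-20; incubation: 45 min room-temperature reaction, 5 min colour, 30 min stabiliser; compound: single 20 µM dose, 1% DMSO; reagent: Phosphorylated 17-residue peptide substrate; read-out: % inhibition at 20 µM; technique: colorimetric free-phosphate detection, absorbance 630 nm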
STEP inh: blocks human striatal-enriched tyrosine phosphatase | P54829 | AID 588621 | 360,000 tested, 0.25% active | recombinant STEP, OMFP fluorogenic substrate, fluorescence | inhibition, % at 20 µM;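 active means inhibition at 20 µM, scaled per plate between control wells, above about 37%, limit read from the data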;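 further: 0% = DMSO with enzyme and substrate and 100% = substrate only without enzyme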
Target sequence (P54829 whole entry, looked up): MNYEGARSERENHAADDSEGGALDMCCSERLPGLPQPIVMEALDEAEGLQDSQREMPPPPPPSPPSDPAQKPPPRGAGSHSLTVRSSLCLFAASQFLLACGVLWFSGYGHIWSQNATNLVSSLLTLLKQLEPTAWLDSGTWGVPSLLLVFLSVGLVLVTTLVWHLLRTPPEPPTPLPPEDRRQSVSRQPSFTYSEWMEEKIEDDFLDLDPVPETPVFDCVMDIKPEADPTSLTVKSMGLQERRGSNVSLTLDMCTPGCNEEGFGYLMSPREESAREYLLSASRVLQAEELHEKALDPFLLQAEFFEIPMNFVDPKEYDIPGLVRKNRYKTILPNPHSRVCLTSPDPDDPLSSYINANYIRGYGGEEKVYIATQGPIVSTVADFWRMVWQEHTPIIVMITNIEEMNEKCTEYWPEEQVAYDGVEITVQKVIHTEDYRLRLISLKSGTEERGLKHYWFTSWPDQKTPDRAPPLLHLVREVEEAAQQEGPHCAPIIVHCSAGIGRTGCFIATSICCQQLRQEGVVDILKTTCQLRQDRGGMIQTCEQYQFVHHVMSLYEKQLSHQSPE
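Measure: Control-normalized % inhibition with plate pattern correction | Test system: STEP phosphatase, cell-free reaction | Medium: pH 6.0 Bis-Tris with DTT and Tween 20 | Technique: Fluorescence, 480/540 nm | Times: Reaction 20 min, ambient temperature | Doses: Single compound dose of 20 µM, 1% DMSO final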
LMPTP block: LMPTP (human) inhibition; inhibition, % at 20 µM; recombinant LMPTP-A, OMFP fluorogenic substrate, fluorescence intensity; P24666; 360,000 tested, 0.22% active;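 active means compounds that cut the enzyme signal by at least half of the control window in the single-dose screen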;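 further: plate controls were DMSO wells with enzyme plus substrate for no effect and substrate without enzyme for full effect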
Target sequence (P24666 whole entry, looked up): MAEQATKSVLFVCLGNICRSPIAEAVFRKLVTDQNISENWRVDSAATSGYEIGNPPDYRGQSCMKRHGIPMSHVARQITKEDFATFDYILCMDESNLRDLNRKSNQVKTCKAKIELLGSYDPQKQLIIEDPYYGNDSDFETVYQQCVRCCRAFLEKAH
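Test system: LMPTP-A phosphatase enzyme; input: 0.625 nM LMPTP-A final; reagent: OMFP substrate, 400 µM final; compound dosing: 20 µM single dose, 3% DMSO; incubation: 50 min dark incubation at room temperature; measured by: endpoint fluorescence intensity from OMFP dephosphorylation; measure: % inhibition relative to no-enzyme and uninhibited control wells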
rCAG binder conf: r(CAG) RNA repeat binding, confirmation. shares compounds with rCAG binder. TO-PRO-1 dye displacement fluorescence. inhibition, % at 3 µM. 4,300 tested, 70% active. AID 652065;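 active means inhibition above a per-plate cutoff, the mean inhibition of sample wells plus 3 SD, cut at about 35% in these data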;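 further: loss of TO-PRO-1 fluorescence as compound displaces dye from 1x1 AA loop RNA; 0% = DMSO only wells and 100% = 100 µM mitoxantrone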
dCAG dye counter: DNA CAG dye complex inhibition counter-screen. inhibition, % at 3 µM. 4,300 tested, 94% active. shares compounds with rCAG binder. d(CAG) DNA oligo TO-PRO-1 dye displacement, fluorescence;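 active means inhibition above its plate's cutoff, the mean test-well inhibition plus 3 SD, cut at about 4.8% in these data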;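 further: 0% = DNA dye mix with DMSO and 100% = 100 µM mitoxantrone; hits displace the dye from DNA and so lower well fluorescence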
dCAG dye DR: counter-screen for rCAG binders: inhibitors of DNA CAG TO-PRO-1 complex; shares compounds with rCAG binder; AID 686960; IC50, µM; DNA CAG/GTC duplex TO-PRO-1 dye displacement fluorescence; 250 tested, 20% active; in the data active means IC50 below about 10 µM
The depositor's hits bear a star; nt = not tested or not shown. In the library only some 2.6% were active in any assay of this set; here they are far more common.

SMILES	rCAG binder	NadD block	Scp-1 inhibitor	STEP inh	LMPTP block	rCAG binder conf	dCAG dye counter	others
CCn1c(SCC(=O)NN=Cc2cccc(OCc3ccccc3)c2)nnc1-c1ccc(OC)c(OC)c1	5	nt	nt	nt	nt	nt	nt
Cc1ccccc1CNC(=O)C1CCCN(c2ncccn2)C1 (centres undefined)	1	nt	nt	nt	nt	nt	nt
COc1ccc(CC(/C=C/c2ccc(F)cc2)c2ccccc2)cc1 (centres undefined)	4	nt	nt	nt	nt	nt	nt
Cc1cccc(N2CCN(C(=O)CCS(=O)(=O)c3ccc4c(c3)oc(=O)n4C)CC2)c1C	-1	2	1	-1	0	nt	nt
Cc1ccc(N2C(=O)[C@@H]3[C@H](C2=O)[C@H]2C=C(C(=O)c4ccccc4)C=CN2[C@@H]3C(=O)c2ccc(Cl)cc2)cc1	19	3	1	4	1	nt	nt
CC1CCc2c(sc(NC(=O)/C=C/c3cccs3)c2C(=O)O)C1 (centres undefined)	46*	-5	1	2	1	66*	26*
COc1ccc(N2CCN(c3nc4ccccc4nc3NS(=O)(=O)c3ccccc3)CC2)cc1	57*	14	4	4	1	62*	24*
CCc1nnc(NS(=O)(=O)c2ccc(NC(=S)NC(=O)/C=C/c3ccc([N+](=O)[O-])cc3)cc2)s1	37*	7	-5	2	-1	23	7.7*
COC(=O)/C=C1\SC(=Nc2ccccc2)NC1=O	1	1	-14	0	0	nt	nt
CCC(C)N(C(C)CC)S(=O)(=O)c1ccc2[nH]c(=O)oc2c1 (centres undefined)	21	nt	nt	nt	nt	nt	nt
Cc1ccc2nc(-c3ccc(Cl)cc3)c(Cc3cccc(F)c3)n2c1	5	nt	nt	nt	nt	nt	nt
Cc1cccc(C)c1OCC(=O)OC/C(O)=C(\C#N)c1nc2ccccc2[nH]1	12	7	6	-3	-1	nt	nt
Cc1ccc(S(=O)(=O)Nc2ccccc2NS(=O)(=O)c2ccc(C)cc2)cc1	71*	7	nt	-1	1	56*	20*
Cc1cc(NS(=O)(=O)c2ccc(NC(=O)CSc3nnc(-c4ccco4)n3Cc3ccco3)cc2)nc(C)n1	17	5	-9	2	-1	nt	nt
CCOc1cc(/C=C2/SC(=S)NC2=O)ccc1OC(=O)c1ccco1	72*	8	-3	-1	3	79*	43*
CC(=NNC(=O)CSc1nnc(-c2ccccc2)n1-c1ccccc1)c1cccc([N+](=O)[O-])c1	2	nt	nt	nt	nt	nt	nt
COc1ccc(C(=O)OCC(=O)Nc2ncc([N+](=O)[O-])s2)cc1OC	52*	6	51*	17	23	74*	41*
CC(=O)N(c1ccc2oc(=O)sc2c1)S(=O)(=O)c1cccc2cccnc12	37*	-2	-8	2	-1	6	5.3*
CC(=O)NS(=O)(=O)c1ccc(N=c2ssc3c2-c2cc(C)c(C)cc2NC3(C)C)cc1	75*	9	-2	-3	1	59*	25*
Cc1nc2nc(C)c(NS(=O)(=O)c3ccc(C4CCCCC4)cc3)c(=O)n2[nH]1	38*	3	-5	0	-1	40*	9.5*
COc1cc(C(=O)Nc2ccc(S(=O)(=O)Nc3cc(C)on3)cc2)cc(OC)c1OC	10	-1	-6	-1	-1	nt	nt
Cc1ccc(C(=O)/C=C/c2cc(Br)cc(Br)c2O)o1	60*	11	-1	1	-1	46*	16*
CC1(C(=O)NS(=O)(=O)c2ccc(F)cc2F)CCN1C(=O)CC(c1ccccc1)c1ccccc1 (centres undefined)	38*	-2	nt	-3	-3	33	5.8*
COCCOC(=O)c1[nH]c2c(c1C)C(=O)CC(c1ccc(F)cc1)C2 (centres undefined)	-1	-5	-7	0	0	nt	nt
Cc1ccc2nc(CN(C)C(=O)[C@@H](Cc3ccccc3)NC(=O)[C@H]3O[C@@H](n4cnc(C(N)=O)n4)[C@H](O)[C@@H]3O)[nH]c2c1	5	nt	nt	nt	nt	nt	nt
SMILES	rCAG binder	NadD block	Scp-1 inhibitor	STEP inh	LMPTP block	rCAG binder conf	dCAG dye counter	others
Cc1cc(NS(=O)(=O)c2ccc(NC(=O)CSc3nc4sc(C)c(C)c4c(=O)n3Cc3ccco3)cc2)nc(C)n1	68*	nt	nt	nt	nt	63*	27*
C=CCN1C(=O)[C@@H](CC(=O)N2CCN(C(=O)OCC)CC2)[C@]2(C(=O)OC)CCCCC=C12	3	nt	nt	nt	nt	nt	nt
COc1cccc(NC(=S)N(Cc2ccc(Cl)cc2)Cc2ccc(C(=O)O)cc2)c1	53*	-1	-1	2	-1	42*	11*
C=CCNc1cccc2c1S(=O)(=O)N[C@@H](C)CO2	1	nt	nt	nt	nt	nt	nt
C=C1CCC2C(C)(C)CCC[C@]2(C)[C@H]1CC1=C(O)C(=O)C(CO)=CC1=O (some centres undefined)	45*	nt	nt	nt	nt	32	7.3*
COC(=O)c1cc(NS(=O)(=O)c2ccc(N3CCC(C)CC3)c([N+](=O)[O-])c2)cc(C(=O)OC)c1	55*	6	-10	1	5	60*	19*
CCOc1cc2c(c3c1C(c1ccccc1)N(S(=O)(=O)c1ccc(C)cc1)C3)C(=O)C=CC2=O (centres undefined)	60*	46*	nt	3	19	54*	25*
COCCN=c1scc(-c2ccco2)n1/N=C/c1ccc(O)c(O)c1O	48*	39*	89*	8	73*	60*	30*
CC(C)CCN1CC(C(=O)NCc2ccc(F)cc2)CC1=O (centres undefined)	-4	-3	-5	-1	-1	nt	nt
COC(=O)[C@]12C[C@H](CC(=O)N3CCCC3)C(=O)N(Cc3ccccc3)C1=C[C@H](COCc1ccccc1)O[C@@H]2C	3	nt	nt	nt	nt	nt	nt
CCCCN(Cc1ccccc1)S(=O)(=O)c1ccc2[nH]c(=O)oc2c1	39*	-1	-3	2	2	29	8.0*
O=C(/C=C/c1ccco1)Nc1cccc(C(=O)Nc2ccccc2C(=O)O)c1	67*	-5	58*	12	4	82*	49*
COC(=O)[C@]12C[C@H](CC(=O)N3CCN(C(=O)c4ccco4)CC3)C(=O)N(CCC3=CCCCC3)C1=C[C@H](C1CCCC1)O[C@@H]2C	2	nt	nt	nt	nt	nt	nt
COc1ccc(C(=O)CSc2nnc(-c3ccccn3)n2-c2ccccc2)cc1	3	nt	nt	nt	nt	nt	nt
CCOC(=O)C1(Cc2ccccc2)CCN(Cc2cccc(C#N)c2)CC1	-3	nt	nt	nt	nt	nt	nt
CCOC(=O)C1=C(C)N=c2s/c(=C/c3ccc(OCC(=O)O)cc3)c(=O)n2C1c1cc(OC)c(OC)c(OC)c1 (centres undefined)	42*	12	4	1	-2	74*	37*
O=c1[nH]c(Nc2ccccc2)cc2cc(Br)ccc12	37*	2	2	29	32	14	15*
CC(C)[C@H](NC(=O)C1CCCC1)C(=O)N1CCC[C@H]1C(=O)NCCc1ccccc1Cl	0	nt	nt	nt	nt	nt	nt
